What was measured:
[1] = target: T1, Urease subunit alpha/Urease subunit beta (Helicobacter pylori (strain ATCC 700392 / 26695) (Campylobacterpylori), UniProt P69996); test: Inhibition of urease isolated from Helicobacter pylori ATCC 43504 assessed as ammonia production incubated for 1.5 hrs prior to testing by indophenol method
How it was run: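 Washed cells were sonicated in water with protease inhibitors, and the supernatant was desalted on Sephadex G-25. This crude urease, mixed with an equal volume of glycerol, was pre-incubated with test compound for 1.5 h at room temperature.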

[2] = target: T1, Urease subunit alpha/Urease subunit beta; test: Inhibition of urease in Helicobacter pylori ATCC 43504 assessed as ammonia production incubated for 1.5 hrs prior to testing by indophenol method
How it was run: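 Washed cells were sonicated 60 s in water with protease inhibitors. The supernatant was desalted on Sephadex G-25 and stored with equal-volume glycerol at 4 °C. Enzyme was preincubated with compound 1.5 h at room temperature.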

[3] = target: T2, Urease subunit alpha/Urease subunit beta (Helicobacter pylori (strain ATCC 700392 / 26695) (Campylobacterpylori)) (UniProt P69996+P14916); test: Potency index, ratio of AHA IC50 to compound IC50 for urease in Helicobacter pylori ATCC 43504
T2 sequence (P14916 whole entry, looked up): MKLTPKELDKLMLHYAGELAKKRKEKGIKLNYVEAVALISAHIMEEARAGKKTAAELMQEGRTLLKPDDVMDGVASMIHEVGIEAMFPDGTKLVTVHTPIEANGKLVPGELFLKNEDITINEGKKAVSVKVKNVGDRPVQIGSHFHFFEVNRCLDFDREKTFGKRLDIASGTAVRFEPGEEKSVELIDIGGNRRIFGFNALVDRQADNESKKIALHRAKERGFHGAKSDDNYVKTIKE
T2 sequence (P69996 whole entry, looked up): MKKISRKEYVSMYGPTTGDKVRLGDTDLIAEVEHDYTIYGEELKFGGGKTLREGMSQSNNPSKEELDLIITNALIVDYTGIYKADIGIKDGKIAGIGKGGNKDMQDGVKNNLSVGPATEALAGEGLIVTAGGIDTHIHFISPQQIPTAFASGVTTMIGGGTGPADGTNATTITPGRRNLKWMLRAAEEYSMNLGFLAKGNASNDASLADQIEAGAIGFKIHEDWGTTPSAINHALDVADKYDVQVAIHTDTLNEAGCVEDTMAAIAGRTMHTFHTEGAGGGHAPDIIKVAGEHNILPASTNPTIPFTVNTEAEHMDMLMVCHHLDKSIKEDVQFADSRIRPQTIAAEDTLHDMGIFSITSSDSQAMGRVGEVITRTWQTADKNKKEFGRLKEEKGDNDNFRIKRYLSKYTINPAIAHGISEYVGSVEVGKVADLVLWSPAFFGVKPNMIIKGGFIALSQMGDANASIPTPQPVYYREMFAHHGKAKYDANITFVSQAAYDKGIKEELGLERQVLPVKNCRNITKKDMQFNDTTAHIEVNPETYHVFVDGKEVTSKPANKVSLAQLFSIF

[4] = target: T2, Urease subunit alpha/Urease subunit beta (Helicobacter pylori (strain ATCC 700392 / 26695) (Campylobacterpylori)); test: Potency index, ratio of AHA IC50 to compound IC50 for urease isolated from Helicobacter pylori ATCC 4350; conditions: Helicobacter pylori ATCC 43504

T1 sequence (P69996 whole entry): as the sequence (P69996 whole entry, looked up) above
T1 sequence (P14916 whole entry, further chain): as the sequence (P14916 whole entry, looked up) above

**Q.** Which IC50 [1] does the source give for O=[N+]([O-])c1ccccc1NCc1ccc(O)c(O)c1 here?
**A.** 45.1 µM

**Q.** For CN(C)c1ccc(CNc2ccc(Cl)cc2)cc1, which IC50 [1] is on record?
**A.** > 500 µM

**Q.** For O=[N+]([O-])c1ccc(CNc2cccc([N+](=O)[O-])c2)cc1, which IC50 [1] is on record?
**A.** 64.9 µM

**Q.** Which IC50 [1] does the source give for O=[N+]([O-])c1cccc(CNc2cccc([N+](=O)[O-])c2)c1 here?
**A.** 85 µM

**Q.** How did the IC50 [1] turn out when O=[N+]([O-])c1ccc(CNc2cccc(Cl)c2)cc1 was run?
**A.** 236 µM

**Q.** Which IC50 [1] does the source give for O=[N+]([O-])c1ccccc1CNc1ccc(Cl)cc1 here?
**A.** 239 µM

**Q.** COc1ccc(CNc2cccc([N+](=O)[O-])c2)cc1OC was tested. Which IC50 [1] did it give?
**A.** 50.4 µM

**Q.** Which IC50 [1] does the source give for O=[N+]([O-])c1ccc(NCc2ccc(O)cc2)cc1 here?
**A.** 8.26 µM

**Q.** What about the IC50 [2] of the same compound?
**A.** 28.1 µM

**Q.** What does the source list for O=[N+]([O-])c1cccc(NCc2ccc(O)c(O)c2)c1?
**A.** IC50 [1]: 2.33 µM; IC50 [2]: 9.52 µM

**Q.** Clc1ccc(NCc2ccc3c(c2)OCO3)cc1 was tested. Which IC50 [1] did it give?
**A.** > 500 µM

**Q.** COc1ccc(NCc2ccc(N(C)C)cc2)cc1 was tested. Which IC50 [1] did it give?
**A.** > 500 µM

**Q.** For COc1ccc(NCc2ccc(Cl)cc2)cc1, which IC50 [1] is on record?
**A.** > 500 µM

**Q.** Which results are given for CN(C)c1ccc(CNc2cccc([N+](=O)[O-])c2)cc1?
**A.** IC50 [1]: 16.8 µM; IC50 [2]: 72.4 µM

**Q.** How did the IC50 [1] turn out when O=[N+]([O-])c1cccc(CNc2cccc(Cl)c2)c1 was run?
**A.** 410 µM

**Q.** For CC(=O)NO [ACETOHYDROXAMIC ACID], which IC50 [1] is on record?
**A.** 18.4 µM

**Q.** What about the IC50 [2] of the same compound?
**A.** 105 µM

**Q.** COc1ccc(CNc2ccc(Cl)cc2)cc1OC was tested. Which IC50 [1] did it give?
**A.** > 500 µM

**Q.** With O=[N+]([O-])c1cccc(NCc2ccc(Cl)cc2)c1 as the compound, how does the IC50 [1] read?
**A.** 57.5 µM

**Q.** For O=[N+]([O-])c1ccc(NCc2ccc(O)c(O)c2)cc1, which IC50 [1] is on record?
**A.** 0.62 µM

**Q.** And the IC50 [2]?
**A.** 1.92 µM

**Q.** What about the Ratio IC50 [3] of the same compound?
**A.** 54

**Q.** What about the Ratio IC50 [4] of the same compound?
**A.** 29

**Q.** How did the IC50 [1] turn out when O=[N+]([O-])c1ccc(NCc2ccc(Cl)cc2)cc1 was run?
**A.** 19.5 µM

**Q.** And the IC50 [2]?
**A.** 83.8 µM

**Q.** How did the IC50 [1] turn out when COc1ccc(NCc2cccc([N+](=O)[O-])c2)cc1 was run?
**A.** 319 µM

**Q.** Which results are given for O=[N+]([O-])c1ccc(CNc2ccc([N+](=O)[O-])cc2)cc1?
**A.** IC50 [1]: 26.3 µM; IC50 [2]: 126 µM
